Laboratory results as given in ChEMBL document CHEMBL1921704, “Discovery of N-aryl-2-acylindole human glucagon receptor antagonists” (Bioorg Med Chem Lett, 2011).

Key:
Glucagon receptor [1] = biological target: T1, Glucagon receptor (Homo sapiens, UniProt P47871); assay: Antagonist activity at human glucagon receptor expressed in CHO cells assessed as inhibition of forskolin/glucagon-induced cAMP production preincubated for 30 mins before glucagon challenge measured after 30 mins using [125I]-cAMP by liquid scintillation counting; format: functional, cell-based
Outline: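 Glucagon-induced cAMP production measured in CHO cells transfected with hGCGR. IC50 reported as the average rounded to two significant figures, with SEM when measured more than once.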

Glucagon receptor [2] = biological target: T1, Glucagon receptor; assay: Displacement of [125I]-glucagon from human glucagon receptor expressed in CHO cells after 4 to 12 hrs by scintillation proximity assay; format: cell-based
Outline: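 Scintillation proximity assay on membranes from CHO cells expressing hGCGR, measuring inhibition of ¹²⁵I-labelled glucagon binding. IC50 reported as the average rounded to two significant figures, with standard error of the mean when more than one measurement was made.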

[3] = Solubility of the compound; format: physicochemical

T1 sequence (P47871 whole entry): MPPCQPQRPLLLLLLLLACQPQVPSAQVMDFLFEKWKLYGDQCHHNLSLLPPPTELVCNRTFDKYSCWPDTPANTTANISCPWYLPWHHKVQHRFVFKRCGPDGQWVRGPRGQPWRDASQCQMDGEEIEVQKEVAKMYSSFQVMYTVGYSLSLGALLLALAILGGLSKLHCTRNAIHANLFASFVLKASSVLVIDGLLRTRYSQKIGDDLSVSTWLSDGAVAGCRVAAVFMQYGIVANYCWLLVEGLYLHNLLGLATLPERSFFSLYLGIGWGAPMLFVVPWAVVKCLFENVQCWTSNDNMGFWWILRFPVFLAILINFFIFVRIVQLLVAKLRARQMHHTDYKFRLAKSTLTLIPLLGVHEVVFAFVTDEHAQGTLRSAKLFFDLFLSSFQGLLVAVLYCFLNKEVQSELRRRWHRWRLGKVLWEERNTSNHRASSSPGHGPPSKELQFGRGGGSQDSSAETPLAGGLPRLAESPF

| SMILES | IC50 (Glucagon receptor [1]) | IC50 (Glucagon receptor [2]) | solubility [3] |
| --- | --- | --- | --- |
| CCCCC[C@@H](Cc1ccc(C(=O)NCCC(=O)O)cc1)C(=O)c1cc2cc(C(F)(F)F)ccc2n1-c1cccc(C(F)(F)F)c1 | 44 nM | 16 nM | – |
| Cn1/c(=N\c2ccc(OC(F)(F)F)cc2)n(Cc2ccc(C(=O)Nc3nnn[nH]3)cc2)c2cc(Cl)c(Cl)cc21 | – | – | Insoluble |
| CCCC(Cc1ccc(C(=O)NCCC(=O)O)cc1)C(=O)c1cc2cc(Cl)ccc2n1-c1ccc2cc(OC)ccc2c1 (single isomer, unassigned) | 95 nM | 34 nM | – |
| CCCC(Cc1ccc(C(=O)NCCC(=O)O)cc1)C(=O)c1cc2cc(Cl)ccc2n1-c1cc(Cl)cc(Cl)c1 (single isomer, unassigned) | – | 110 nM | – |
| CCCCC[C@@H](Cc1ccc(C(=O)NCCC(=O)O)cc1)C(=O)c1cc2cc(OC(F)(F)F)ccc2n1-c1cccc(C(F)(F)F)c1 | 17 nM | 5.7 nM | – |
| CCCC(Cc1ccc(C(=O)NCCC(=O)O)cc1)C(=O)c1cc2cc(Cl)ccc2n1-c1ccc2c(c1)OCCO2 (single isomer, unassigned) | 49 nM | 28 nM | – |
| CCCCC[C@@H](Cc1ccc(C(=O)NCCC(=O)O)cc1)C(=O)c1cc2cc(OC)ccc2n1-c1cccc(C(F)(F)F)c1 | 35 nM | 26 nM | – |

Results, then the compound that gave them:

| IC50 (Glucagon receptor [1]) | IC50 (Glucagon receptor [2]) | solubility [3] | SMILES |
| --- | --- | --- | --- |
| 100 nM | 32 nM | – | CCCC(Cc1ccc(C(=O)NCCC(=O)O)cc1)C(=O)c1cc2cc(Cl)ccc2n1-c1ccc(Cl)cc1 (single isomer, unassigned) |
| – | 450 nM | – | CCC[C@H](Cc1ccc(C(=O)NCCC(=O)O)cc1)C(=O)c1cc2cc(Cl)ccc2n1-c1cccc(C(F)(F)F)n1 |
| 39 nM | 23 nM | – | CCCC(Cc1ccc(C(=O)NCCC(=O)O)cc1)C(=O)c1cc2cc(Cl)ccc2n1-c1ccc(OC)c(C(F)(F)F)c1 (single isomer, unassigned) |
| 36 nM | 17 nM | – | CC(C)CC[C@@H](Cc1ccc(C(=O)NCCC(=O)O)cc1)C(=O)c1cc2cc(Cl)ccc2n1-c1cccc(C(F)(F)F)c1 |
| 30 nM | 31 nM | – | CCCC(Cc1ccc(C(=O)NCCC(=O)O)cc1)C(=O)c1cc2cc(Cl)ccc2n1-c1ccc(C(F)(F)F)cc1 (single isomer, unassigned) |
| 35 nM | 24 nM | – | CCCC(Cc1ccc(C(=O)NCCC(=O)O)cc1)C(=O)c1cc2cc(Cl)ccc2n1-c1cccc(OC(F)(F)F)c1 (single isomer, unassigned) |
| 20 nM | 10 nM | – | CCCCC[C@@H](Cc1ccc(C(=O)NCCC(=O)O)cc1)C(=O)c1cc2cc(F)ccc2n1-c1cccc(C(F)(F)F)c1 |
